Our source for the inhibition and Activity values is ChEMBL document CHEMBL4396957, “Potent bicyclic inhibitors of malarial cGMP-dependent protein kinase: approaches to combining improvements in cell potency, selectivity and structural novelty” (Bioorg Med Chem Lett, 2019).

Each structure is given as a SMILES string. Calls of active or inactive are those of the source. The rule behind the calls is not given here.

The target of data set [1] is Maternal embryonic leucine zipper kinase (Homo sapiens) (UniProt Q14680). Nature of the data set: Inhibition of human MELK at 1 uM relative to control.
Chain of Maternal embryonic leucine zipper kinase (Homo sapiens) (Q14680 whole entry, looked up): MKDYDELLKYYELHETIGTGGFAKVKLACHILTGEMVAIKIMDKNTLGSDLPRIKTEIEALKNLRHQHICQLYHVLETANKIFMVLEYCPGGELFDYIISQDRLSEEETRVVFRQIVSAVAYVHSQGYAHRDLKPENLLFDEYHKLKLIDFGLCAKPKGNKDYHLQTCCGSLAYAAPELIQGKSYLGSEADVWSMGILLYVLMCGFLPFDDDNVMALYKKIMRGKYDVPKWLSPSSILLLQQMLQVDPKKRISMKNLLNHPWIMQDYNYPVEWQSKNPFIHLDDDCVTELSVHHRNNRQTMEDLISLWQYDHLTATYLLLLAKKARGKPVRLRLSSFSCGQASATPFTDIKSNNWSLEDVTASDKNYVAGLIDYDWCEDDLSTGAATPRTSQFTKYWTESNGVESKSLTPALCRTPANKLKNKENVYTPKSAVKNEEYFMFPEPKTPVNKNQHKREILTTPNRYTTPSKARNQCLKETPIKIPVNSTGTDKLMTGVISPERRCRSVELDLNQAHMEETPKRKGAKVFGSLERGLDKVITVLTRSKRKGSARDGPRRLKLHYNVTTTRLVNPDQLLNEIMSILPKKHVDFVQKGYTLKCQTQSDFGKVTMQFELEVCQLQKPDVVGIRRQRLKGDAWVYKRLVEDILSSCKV
Data set [2] deals with T1, cGMP-dependent protein kinase 1 (Homo sapiens) (UniProt Q13976).
T1 sequence (whole entry): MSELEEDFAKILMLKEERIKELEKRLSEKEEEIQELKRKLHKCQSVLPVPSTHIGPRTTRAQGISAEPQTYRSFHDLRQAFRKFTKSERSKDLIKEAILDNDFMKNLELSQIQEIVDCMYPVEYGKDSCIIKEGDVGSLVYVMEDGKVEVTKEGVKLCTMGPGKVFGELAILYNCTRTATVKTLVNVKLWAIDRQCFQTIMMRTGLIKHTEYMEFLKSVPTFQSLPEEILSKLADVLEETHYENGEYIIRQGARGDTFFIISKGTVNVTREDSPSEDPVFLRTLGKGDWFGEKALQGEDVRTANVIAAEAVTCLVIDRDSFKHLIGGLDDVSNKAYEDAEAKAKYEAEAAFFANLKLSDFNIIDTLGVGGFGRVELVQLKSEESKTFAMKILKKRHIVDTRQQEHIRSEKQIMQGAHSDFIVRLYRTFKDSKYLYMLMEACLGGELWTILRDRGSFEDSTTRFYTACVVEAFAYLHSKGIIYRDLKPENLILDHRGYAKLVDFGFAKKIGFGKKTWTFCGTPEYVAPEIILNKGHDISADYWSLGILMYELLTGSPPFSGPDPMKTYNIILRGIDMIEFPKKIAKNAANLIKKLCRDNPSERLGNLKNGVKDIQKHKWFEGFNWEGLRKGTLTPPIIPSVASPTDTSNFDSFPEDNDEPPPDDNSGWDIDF
Nature of the data set: Inhibition of recombinant human N-terminal His6-tagged full length PKG1alpha expressed in baculovirus infected Sf21 insect cells upto 1 uM relative to control.

In data set [3] the target is Receptor-interacting serine/threonine-protein kinase 2 (Homo sapiens) (UniProt O43353). Kind of data set: Inhibition of human RIPK2 at 1 uM relative to control.
Chain of Receptor-interacting serine/threonine-protein kinase 2 (Homo sapiens) (O43353 whole entry): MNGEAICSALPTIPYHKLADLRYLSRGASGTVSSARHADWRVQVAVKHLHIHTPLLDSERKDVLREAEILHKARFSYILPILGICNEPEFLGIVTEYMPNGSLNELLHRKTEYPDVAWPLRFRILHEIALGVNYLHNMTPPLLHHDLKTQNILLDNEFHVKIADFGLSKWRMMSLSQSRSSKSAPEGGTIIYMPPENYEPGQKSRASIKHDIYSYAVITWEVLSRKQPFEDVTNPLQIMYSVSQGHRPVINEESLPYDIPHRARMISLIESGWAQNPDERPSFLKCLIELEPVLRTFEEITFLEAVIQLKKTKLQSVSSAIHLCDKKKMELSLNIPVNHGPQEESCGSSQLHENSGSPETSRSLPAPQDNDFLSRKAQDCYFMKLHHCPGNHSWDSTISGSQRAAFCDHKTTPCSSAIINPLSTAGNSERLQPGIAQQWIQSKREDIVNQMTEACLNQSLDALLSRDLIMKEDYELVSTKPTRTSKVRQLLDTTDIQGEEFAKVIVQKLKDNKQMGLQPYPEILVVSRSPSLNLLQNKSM
The target in data set [4] is T1, cGMP-dependent protein kinase 1 (Homo sapiens). Nature of the data set: Inhibition of recombinant human N-terminal His6-tagged full length PKG1beta expressed in baculovirus infected Sf21 insect cells upto 1 uM relative to control.
For the next data set, the system named is HepG2. Kind of data set: Cytotoxicity against human HepG2 cells assessed as reduction cell viability incubated for 48 hrs by CellTiter-Glo luminescent cell viability assay. Format: cell-based. Conditions: hepg2, 48 h. The procedure, abridged:
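HepG2 human liver-derived cells exposed to compound for 48 h in an in vitro viability assay. […]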

In the case of `CNc1nccc(-c2c(-c3ccc(F)cc3)nc3cc(NCCN(C)C)ccn23)n1`, the inhibition in data set [1] and in data set [3] was 50 to 90% throughout. The inhibition result in data set [2] and in data set [4] was “inactive” each time.

For the molecule `CN1CCN(c2ccc3nc(-c4ccc(F)cc4)c(-c4ccnc(N)n4)n3c2)CC1`, the Activity entry with HepG2 was “Toxic”.

With `CN1CCN(c2ccn3c(-c4ccnc(N)n4)c(-c4ccc(F)cc4)nc3c2)CC1`, the Activity result in the data set on HepG2 was “Non-Toxic”.

`CN(C)Cc1ccn2c(-c3ccnc(Nc4ccc(N5CCNCC5)cc4)n3)c(C3CC3)nc2c1`: the inhibition is greater than 90% in data set [1] and 50 to 90% in data set [3].

For `CN(C)Cc1ccn2c(-c3ccnc(N)n3)c(-c3ccc(F)cc3)nc2c1`, the inhibition is greater than 90% in data set [1] and 50 to 90% in data set [3]. In addition, the inhibition result in data set [2] and in data set [4] was “inactive” throughout.
